Published values from different studies.
Compare with care: the assays were run in different laboratories.
Target: Beta-secretase 1 (BACE1, Homo sapiens, UniProt P56817)
Action: inhibitor

For C=C(C)[C@@H]1CCC(C)=C[C@H]1c1c(O)cc2occ(-c3ccc(O)cc3)c(=O)c2c1O (relative stereo), the IC50 was > 200 µM (enzyme activity).
With [H]/N=C1\N[C@](C)(c2cccc(Nc3cnc(C4CC4)nc3)c2Cl)CC(=O)N1[C@H]1CCO[C@@H](C)C1 the IC50 was > 10 µM (enzyme activity; FRET).
CC(C)=CCc1c(O)cc(O)c2c(=O)c(-c3ccc(O)cc3)coc12 has an IC50 of 27 µM (enzyme activity).
For CC[C@H](C)[C@H](NC(=O)[C@@H](C[C@H](O)[C@@H](N)COc1ccc(-c2ccc(F)cc2)c(OCCCOC)c1)C(C)C)C(=O)NCc1ccc(Cl)cc1, the IC50 was 0.81 µM (enzyme activity; pH 4.5).
For CN(C)c1nc(N2CCCC2)nc2ccccc12, the IC50 was 500 µM (enzyme activity; FRET; pH 5).
For Cc1cc2cc(c1)C(=O)N[C@H]([C@H](O)CN(Cc1cccc(C(C)C)c1)C(=O)OC(C)(C)C)CCC/C=C/CCCC2=O, the IC50 was > 10 µM (enzyme activity in cells).
CC1(c2ccccc2)COCC(N)=N1 (stereo not drawn) has an IC50 of 200 µM (enzyme activity; FRET; pH 5).
For CC[C@H](C[C@H](O)[C@@H](N)COc1ccc(-c2ccc(F)cc2)c(OCCCOC)c1)C(=O)N[C@H](C(=O)NCc1ccc(Cl)cc1)[C@@H](C)CC, the IC50 was 1.1 µM (enzyme activity; pH 4.5).
For COc1ccc2c(c1)OC1Oc3cc(O)cc(O)c3C(=O)C21O (stereo not drawn), the IC50 was 139 µM (enzyme activity).
